As a reminder, the pIC50 is the negative decadic logarithm of the IC50, by convention in mol/L. A lower pIC50 goes with a high IC50.

One molecule from paper PMC3966491 (Chemical biology & drug design, 2013) can be followed below.

pIC50: −log10 of the molar value.

The subject of series [1] is 21 protein kinases including SPHK1, SPHK2, FES and AURKB. Briefly: in vitro selectivity against 21 protein kinases. It counts as biochemical. The note with it: 21 protein kinases previously inhibited by compound 1.
Another series has as its target T1, CHUK (IKK alpha) (Homo sapiens, UniProt O15111).
T1 sequence (O15111 1-745): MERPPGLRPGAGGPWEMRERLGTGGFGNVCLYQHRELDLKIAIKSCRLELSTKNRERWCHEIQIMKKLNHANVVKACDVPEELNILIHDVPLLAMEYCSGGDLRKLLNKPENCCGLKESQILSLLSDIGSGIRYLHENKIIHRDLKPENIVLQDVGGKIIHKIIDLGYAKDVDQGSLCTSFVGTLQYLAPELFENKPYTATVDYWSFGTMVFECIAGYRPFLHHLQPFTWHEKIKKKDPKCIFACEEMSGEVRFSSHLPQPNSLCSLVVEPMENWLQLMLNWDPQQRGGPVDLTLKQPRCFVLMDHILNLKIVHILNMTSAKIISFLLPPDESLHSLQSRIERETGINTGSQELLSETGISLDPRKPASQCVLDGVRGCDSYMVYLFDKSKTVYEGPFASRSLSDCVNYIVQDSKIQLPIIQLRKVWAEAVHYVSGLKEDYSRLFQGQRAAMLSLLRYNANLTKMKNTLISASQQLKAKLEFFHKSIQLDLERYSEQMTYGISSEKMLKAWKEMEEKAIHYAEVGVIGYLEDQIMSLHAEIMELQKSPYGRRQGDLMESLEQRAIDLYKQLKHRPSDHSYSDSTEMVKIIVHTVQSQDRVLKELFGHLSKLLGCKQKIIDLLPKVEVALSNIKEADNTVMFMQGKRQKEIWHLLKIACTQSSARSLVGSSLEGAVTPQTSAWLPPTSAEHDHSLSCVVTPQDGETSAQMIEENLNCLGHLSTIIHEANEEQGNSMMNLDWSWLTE
Put plainly: IKKα. It counts as biochemical. The gist of the method:
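ADAPTA ADP-detection format. Detection mix added EDTA (stop), europium-labelled anti-ADP antibody and Alexa Fluor 647 ADP tracer; ADP formation was taken from the emission ratio. Where noted, IC50 was predicted from % inhibition at 1 μM test compound, mean of two experiments.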

In another series the target is AKT2 (PKB beta) (Homo sapiens, UniProt P31751). Put plainly: AKT2 in vitro kinase assay. It counts as biochemical. The gist of the method: (§1)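 Z′-LYTE assay. Enzyme per 10 μL reaction: AKT1 0.34–7.65 ng, AKT2 1–40 ng, or AKT3 0.56–8.3 ng. Reaction contained 2 μM Ser/Thr 06 peptide, ATP at Km, 50 mM HEPES pH 7.5, 0.01% BRIJ-35, 10 mM MgCl2 and 1 mM EGTA. After 1 h, Development Reagent A (1:2048) protease cleaved non-phosphorylated peptide. Read-out was the coumarin 445 nm/fluorescein 520 nm emission ratio; curves were fitted.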

Another series has as its target AKT3 (PKB gamma) (Homo sapiens, UniProt Q9Y243). Briefly: AKT3 in vitro kinase assay. It counts as biochemical. The gist of the method:
as §1

Series [2] in a line: in vitro plasma stability. It counts as in vitro ADME.
Series [3] relates to Human UACC903 melanoma cells xenograft. Briefly: in vivo melanoma xenograft study. The note with it: oral gavage twice a week, 10 mg/kg and 25 mg/kg, single agent, nude mice.
Series [4] relates to UACC903 xenograft tumor sections. Briefly: TUNEL and IκB immunohistochemistry of xenograft tumor sections. It counts as in vivo, nude mice. The note with it: tumors from treated mice vs vehicle, after 28 days. The gist of the method:
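Female nude mice (6–7 weeks) received 1×10^6 UACC903 cells in PBS subcutaneously in the flank. After 4 weeks, tumours were fixed, paraffin-sectioned, immunostained (DAB, haematoxylin) or TUNEL-stained, then scanned. Scores: TUNEL-positive nuclei/area and IκB immunoscore/area; error bars SEM.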

Series [5] has as its system AKT levels and phosphorylation of its substrate PRAS40. Put plainly: Western blot of AKT pathway in melanoma UACC903 cells. Conditions: 4 hours. It counts as cell-based, human. (In general: In western blotting, separated proteins are transferred to a membrane and probed.)
For another series, the target named is T2, IKBKB (IKK beta) (Homo sapiens, UniProt O14920).
T2 sequence (O14920 1-756): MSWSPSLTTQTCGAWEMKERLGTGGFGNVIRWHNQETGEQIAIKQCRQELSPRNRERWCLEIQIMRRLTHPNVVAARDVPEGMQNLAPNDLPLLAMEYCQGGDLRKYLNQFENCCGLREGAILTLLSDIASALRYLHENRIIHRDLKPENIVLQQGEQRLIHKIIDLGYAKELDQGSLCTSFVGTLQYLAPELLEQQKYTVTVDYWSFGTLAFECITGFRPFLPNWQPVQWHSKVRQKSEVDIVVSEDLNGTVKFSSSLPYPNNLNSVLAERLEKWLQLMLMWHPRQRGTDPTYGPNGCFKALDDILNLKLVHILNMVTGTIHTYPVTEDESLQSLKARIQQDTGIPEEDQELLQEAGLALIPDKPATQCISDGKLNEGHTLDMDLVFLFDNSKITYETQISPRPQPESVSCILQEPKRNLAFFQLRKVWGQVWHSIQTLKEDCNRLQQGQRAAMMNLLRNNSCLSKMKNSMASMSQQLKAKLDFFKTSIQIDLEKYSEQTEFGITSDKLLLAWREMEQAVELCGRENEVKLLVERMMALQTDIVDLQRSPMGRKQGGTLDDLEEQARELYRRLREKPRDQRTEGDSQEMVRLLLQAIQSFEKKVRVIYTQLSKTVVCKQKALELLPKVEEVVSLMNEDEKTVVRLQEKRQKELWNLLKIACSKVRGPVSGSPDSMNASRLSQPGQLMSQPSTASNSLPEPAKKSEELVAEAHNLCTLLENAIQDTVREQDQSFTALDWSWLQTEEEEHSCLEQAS
Put plainly: IKKβ. It counts as biochemical. Put shortly: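 Z′-LYTE format. Development used Reagent B (1:64) protease; read-out was the coumarin 445 nm/fluorescein 520 nm emission ratio. Where noted, IC50 was predicted from % inhibition at 10 μM test compound, mean of two experiments.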

For series [6], the system named is phosphorylation of IKK Ser176/180 and total IκB levels. Briefly: Western blot of NF-κB pathway in TNF-α stimulated UACC903 cells. It counts as cell-based, human. The note with it: 10 μM, 1 hour prior to TNF-α stimulation (20 ng/ml).
A further series has as its target AKT1 (PKB alpha) (Homo sapiens, UniProt P31749). Briefly: AKT1 in vitro kinase assay. It counts as biochemical. The gist of the method:
as §1

The nature of series [7]: in vitro microsomal stability. It counts as in vitro ADME.

Chain of AKT2 (PKB beta) (P31751 whole entry): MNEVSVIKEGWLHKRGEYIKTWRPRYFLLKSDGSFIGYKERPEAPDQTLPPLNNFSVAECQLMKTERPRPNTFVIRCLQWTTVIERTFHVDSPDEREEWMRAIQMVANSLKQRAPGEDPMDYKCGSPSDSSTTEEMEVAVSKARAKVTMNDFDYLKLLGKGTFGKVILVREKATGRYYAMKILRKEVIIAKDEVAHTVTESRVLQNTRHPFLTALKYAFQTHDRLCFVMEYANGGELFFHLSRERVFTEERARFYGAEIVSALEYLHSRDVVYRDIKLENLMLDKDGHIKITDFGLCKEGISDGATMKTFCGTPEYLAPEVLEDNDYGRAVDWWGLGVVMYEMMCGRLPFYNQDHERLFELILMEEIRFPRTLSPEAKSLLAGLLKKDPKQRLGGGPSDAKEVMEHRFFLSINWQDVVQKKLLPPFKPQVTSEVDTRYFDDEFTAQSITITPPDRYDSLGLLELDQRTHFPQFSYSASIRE
Chain of AKT1 (PKB alpha) (P31749 whole entry): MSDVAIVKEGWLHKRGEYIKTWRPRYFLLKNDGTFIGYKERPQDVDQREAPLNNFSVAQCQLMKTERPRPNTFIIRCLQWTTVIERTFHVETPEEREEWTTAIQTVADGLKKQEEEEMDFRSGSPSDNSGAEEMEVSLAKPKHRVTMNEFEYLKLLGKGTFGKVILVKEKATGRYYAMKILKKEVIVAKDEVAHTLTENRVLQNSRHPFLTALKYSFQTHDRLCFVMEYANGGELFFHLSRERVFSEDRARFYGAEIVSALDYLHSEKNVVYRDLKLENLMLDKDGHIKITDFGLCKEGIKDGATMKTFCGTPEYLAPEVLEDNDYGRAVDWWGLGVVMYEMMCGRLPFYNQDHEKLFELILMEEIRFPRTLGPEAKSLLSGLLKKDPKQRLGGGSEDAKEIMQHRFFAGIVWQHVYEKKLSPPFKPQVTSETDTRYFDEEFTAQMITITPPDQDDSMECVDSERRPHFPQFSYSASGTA
Chain of AKT3 (PKB gamma) (Q9Y243 whole entry): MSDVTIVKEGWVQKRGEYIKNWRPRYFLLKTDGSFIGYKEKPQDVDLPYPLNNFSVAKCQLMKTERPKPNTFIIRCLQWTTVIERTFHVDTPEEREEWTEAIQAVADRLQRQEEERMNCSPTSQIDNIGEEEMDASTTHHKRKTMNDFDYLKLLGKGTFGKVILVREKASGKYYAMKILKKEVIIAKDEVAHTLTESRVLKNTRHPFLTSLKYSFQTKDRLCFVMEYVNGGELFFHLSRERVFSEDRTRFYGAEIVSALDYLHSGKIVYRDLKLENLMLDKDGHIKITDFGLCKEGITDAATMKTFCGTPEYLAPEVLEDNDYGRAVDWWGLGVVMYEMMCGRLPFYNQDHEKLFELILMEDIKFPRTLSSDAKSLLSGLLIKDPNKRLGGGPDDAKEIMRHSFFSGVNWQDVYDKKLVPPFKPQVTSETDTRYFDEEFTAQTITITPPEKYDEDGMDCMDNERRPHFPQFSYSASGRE

`O=C(/C=C/c1nc2cc(F)ccc2[nH]1)c1c(-c2ccccc2)c2cc(Cl)ccc2[nH]c1=O` [compound 42, (E)-6-chloro-3-(3-(5-fluoro-1H-benzo[d]imidazol-2-yl)acryloyl)-4-phenylquinolin-2(1H)-one]: in series [1], the “IC50 values against all the selected kinases (in words)” value is reported as “low micromolar range”. Further, the pIC50 against CHUK (IKK alpha) was 5.22; against AKT2 (PKB beta), 5.46; at AKT3 (PKB gamma), 5.19; against IKBKB (IKK beta) it was 5.72; at AKT1 (PKB alpha) it was 5.30. Further, the plasma stability result in series [2] is “favorable”. Also, the “tumor growth in xenograft” value in [3] was “Remarkable tumor growth/suppression”. Also, in [4], the “IκB expression in tumors” value is listed as “higher IκB expression”. In addition, in series [4], the “apoptosis in tumors (TUNEL staining)” value was “higher levels of apoptosis”. Further, the “inhibition of AKT levels and PRAS40 phosphorylation” value in series [5] is “effectively inhibited”. For the same molecule, the “inhibition of phosphorylation of IKK Ser176/180 and total IκB levels” value in series [6] is reported as “effectively inhibited”. Also, the microsomal stability entry in series [7] is given as “favorable”.
